Screens from PubChem.
SIAE primary – blocks human sialic acid acetylesterase | AID 1053197 | 370,000 compounds, 0.69% hits | Q9HAT2 | SIAE FP-Rh probe binding, fluorescence polarization | inhibition, % at 9.66 µM;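 active means inhibition above a cutoff: mean of compounds within the control limits plus 3 SD of those, cut at about 17% in these data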;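 further: 0% = plate median of compound wells and 100% = probe without SIAE protein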
HTRA1 inhibitor – HTRA1 (human) protease inhibition; Q92743; recombinant HTRA1, FP-rhodamine activity-based probe, fluorescence polarization; inhibition, % at 5.96 µM; 340,000 compounds, 0.5% hits; in the data active means inhibition above about 36%;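 further: 0% = enzyme with DMSO and 100% = wells lacking enzyme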
PRMT1 FP inh – blocks human protein arginine methyltransferase 1. recombinant PRMT1, activity-based probe fluorescence polarization. inhibition, % at 2.79 µM. 370,000 compounds, 1.3% hits. Q99873;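 active means inhibition above about 21% made by adding two undisclosed values, limit read from the data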
mABHD4 FP – inhibitors of mouse ABHD4; inhibition, % at 8.92 µM; Q8VD66; 370,000 compounds, 0.54% hits; purified mABHD4, FP-Rh probe fluorescence polarization;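 active means inhibition exceeding the mean over every tested compound plus 3 SD, cut at about 30% in these data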;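 further: 0% = plate median of compound wells and 100% = S159A mutant with DMSO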
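Material: mouse ABHD4 enzyme, wild type; Benchmarks: S159A mutant high control, sample median low control; Buffer or medium: HEPES pH 7.0, NaCl, Pluronic buffer; Signal: fluorescence polarization; Read-out: percent inhibition of probe binding, normalized to plate controls; Timing: pre-incubation 45 min, probe exposure 60 min, at 25 °C; Dosing: 8.92 µM, single dose.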
GASC-1 inh – inhibitors of human GASC-1 (JMJD2C) demethylase; GST-JMJD2C(1-420) H3K9me3 demethylation, DELFIA europium; inhibition, % at 2.35 µM; 330,000 compounds, 0.069% hits; AID 2099;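 active means more than half of a compound's replicate wells show inhibition beyond 50%, single wells judged on their own value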;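 further: signal counts dimethyl H3K9 product captured on neutravidin plate; 0% = median of DMSO wells and 100% = 0.3 times that DMSO median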
Target sequence (Q9H3R0 1-420 limits assumed): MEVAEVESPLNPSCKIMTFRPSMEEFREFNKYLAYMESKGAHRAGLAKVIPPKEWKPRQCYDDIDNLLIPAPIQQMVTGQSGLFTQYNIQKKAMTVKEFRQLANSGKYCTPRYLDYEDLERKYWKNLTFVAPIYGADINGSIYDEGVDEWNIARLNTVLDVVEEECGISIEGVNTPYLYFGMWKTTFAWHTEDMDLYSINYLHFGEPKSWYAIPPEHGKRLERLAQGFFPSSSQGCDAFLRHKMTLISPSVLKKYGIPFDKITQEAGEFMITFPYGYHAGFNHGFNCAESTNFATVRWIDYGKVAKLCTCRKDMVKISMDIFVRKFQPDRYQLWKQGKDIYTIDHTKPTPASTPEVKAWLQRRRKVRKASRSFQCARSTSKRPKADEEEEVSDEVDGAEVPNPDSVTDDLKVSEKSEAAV
PRMT1 confirm – PRMT1 (human) inhibition, FP confirmation. AID 687036. recombinant His-PRMT1, activity-based probe fluorescence polarization. shares compounds with PRMT1 FP inh. 3,300 compounds, 42% hits. inhibition, % at 2.79 µM;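 active means mean inhibition across replicates above the hit cutoff derived for the earlier primary screen, cut at about 22% in these data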
* marks the source's active call; other numbers are inactive results; . = no result shown. Only some compounds are listed: those with a hit (about 2.4% of all), similar ones and a draw of the others.

SMILES	SIAE primary	HTRA1 inhibitor	PRMT1 FP inh	mABHD4 FP	GASC-1 inh	PRMT1 confirm
CCc1ccc(N2C(=O)NC(=O)/C(=C\C=C\c3ccco3)C2=O)cc1	-14.9	8.1	27.5*	-14.4	-5.0	5.5
COc1ccc(NP2(=O)OCC(C)(N)CO2)cc1 (stereo unspecified)	7.2	4.2	-2.5	3.4	.	.
Nc1c(C(=O)NCCN2CCOCC2)c2nc3ccccc3nc2n1Cc1ccco1	-5.2	2.3	8.2	-2.3	1.6	.
COCCNC(=O)c1c(N)n(Cc2ccco2)c2nc3ccccc3nc12	-5.4	9.4	11.6	3.6	4.6	.
Cc1cc(N2CCNC[C@@H]2C)ccc1N1CCN[C@H](C)C1	3.5	.	-1.4	4.6	.	.
N#CSCC(=O)N1c2ccccc2CCc2ccccc21	1.3	-0.7	57.7*	-0.2	-4.4	49.8*
O=[N+]([O-])c1ccc(N2CCOCC2)c2c1no[n+]2[O-]	-8.7	-2.8	26.7*	-22.3	.	2.0
Nc1ccc2nonc2c1[N+](=O)[O-]	-0.1	14.7	92.3*	19.5	-3.1	78.5*
CCOc1cccc(=NC2CCCCC2)c2c(C)n(C)c(C)c12	7.0	.	46.7*	13.6	-1.0	3.6
COc1cc(OC)c2c(c1)OCC1CON(C)C21 (stereo unspecified)	-5.8	-0.5	-1.7	-1.1	0.4	.
O=C1NC(=O)C(=Cc2ccc(SC3CCCCC3)o2)C(=O)N1	-6.1	-2.0	26.4*	8.7	7.3	4.1
CC(C)c1ccc(N2C(=O)NC(=O)/C(=C/C=C/c3ccco3)C2=O)cc1	-34.9	8.3	9.2	-23.4	3.9	.
O=C(NCCN1CCCCC1)c1ccc(Cl)nc1Cl	-6.4	1.1	2.3	5.7	7.6	.
NS(=O)(=O)c1ccc(-c2ccc(C=C3C(=O)NC(=O)NC3=O)o2)cc1	2.3	-1.4	19.5	0.4	6.3	.
CN(c1ccc(O)cc1)c1ccc([N+](=O)[O-])c2nonc12	6.6	4.3	-0.1	8.9	.	.
CCN(CC)C(=O)c1ccc(NC(=O)C2=C(C)OCCS2)cc1	-3.2	1.6	-3.7	6.6	121.8	.
COc1cc(N2CCOCC2)ccc1/C=C1\C(=O)NC(=O)N(C2CCCCC2)C1=O	-10.2	-20.4	25.7*	-82.5	.	7.3
CCOc1c(P(=S)(N(C)C)N(C)C)c(C)nn1-c1ccccc1	7.6	1.2	-1.4	5.0	4.4	.
COC(=O)C1=C(C(=O)OC)C2OC1c1cc3ccccc3cc12	-0.9	1.5	64.0*	-3.7	.	45.9*
CCCCN1C(=O)/C(=C/C=C/c2ccco2)C(=O)NC1=S	-75.3	-41.1	39.3*	-112.7	-4.3	43.7*
CCC1(c2ccccc2)C(=O)N(C)C(=O)N(C)C1=O	2.6	-3.9	0.9	2.6	19.4	.
CN1C(=O)NC(=O)/C(=C/c2ccc([N+](=O)[O-])s2)C1=O	-7.2	13.5	31.1*	-7.4	13.1	57.6*
CCc1ccc(/C=C(/C#N)C(N)=S)cc1	0.6	-1.9	30.3*	6.2	9.4	5.2
NC(=S)/N=C/c1c(O)[nH]c(=O)[nH]c1=O	-5.3	9.1	34.4*	2.8	6.4	4.0
Cc1ccc(N2CCNCC2C)cc1 (stereo unspecified)	-1.6	5.8	-2.8	-8.1	.	.
SMILES	SIAE primary	HTRA1 inhibitor	PRMT1 FP inh	mABHD4 FP	GASC-1 inh	PRMT1 confirm
CC1CN1P(=O)(Oc1ccccc1)N1CC1C (stereo unspecified)	0.1	2.0	-0.1	-6.0	.	.
CN(C)C(=S)SSC(=S)N(C)C	-0.3	0.7	86.9*	2.1	31.8	101.9*
COc1ccc(CNCCc2ccc(Cl)cc2)c(OC)c1OC	-6.7	2.9	5.4	6.8	-2.0	.
O=C(COc1ccccc1)c1cn(Cc2ccccc2)c2ccccc12	-14.0	-39.5	-1.9	-27.9	0.1	.
O=CC(Br)P(=O)(N1CCOCC1)N1CCOCC1 (stereo unspecified)	-0.1	.	26.5*	-1.7	-3.7	30.6*
C=CCNC(=O)c1c(N)n(Cc2ccco2)c2nc3ccccc3nc12	-4.9	-16.9	25.4*	6.1	2.8	9.3
CCOC(=O)C1SC2(C(F)(F)F)CC1(O)c1c(C)cc(C)nc1O2 (stereo unspecified)	2.4	4.0	73.2*	-6.5	10.1	63.4*
O=C(NCCN1CCC2(CC1)C(=O)NCN2c1ccccc1)c1ccc(F)c(F)c1	-0.8	.	3.6	6.4	.	.
C[C@H](CO)N1C[C@H](C)[C@@H](CN(C)C(=O)Oc2ccc3ccccc3c2)OCc2cn(nn2)CCCC1=O	5.7	-2.0	2.3	3.8	.	.
CCOC(=O)c1c(/N=C/C2C(=O)NC(=S)NC2=O)sc2c1CCC2	.	.	.	.	10.7	.
O=C(OCC(=O)c1ccc([N+](=O)[O-])cc1)/C(=C/c1ccc(Cl)cc1)NC(=O)c1ccccc1	4.9	-3.2	46.4*	5.6	-3.1	2.9
CCN1C(=O)C(=C2C=C(C)OC(C)=C2)C(=O)N(CC)C1=S	-0.1	-2.3	0.3	-2.6	6.5	.
Cn1cc(P(=S)(c2ccccc2)c2ccccc2)c2ccccc21	-0.2	.	-2.8	-16.4	.	.
NS(=O)(=O)c1ccc(-c2ccc(C=C3C(=O)NC(=S)NC3=O)o2)cc1	2.3	.	46.9*	14.8	33.1	67.6*
O=C1NC(=O)N(Cc2ccccc2)C(=O)/C1=C\c1ccco1	-4.0	3.1	17.4	-23.3	10.3	.
c1ccc(Cc2cnc(N3CCNCC3)nc2)cc1	-10.3	.	45.0*	2.0	.	13.1
Cc1cc(C)nc(/N=C(\N)c2c(O)[nH]c(=O)[nH]c2=O)n1	2.5	5.0	0.6	-0.9	18.2	.
CCc1n[nH]c(CCN)n1	-3.5	1.2	-5.1	-2.5	-5.2	.
CC1CN1P(=S)(c1ccccc1)N1CC1C (stereo unspecified)	1.5	0.6	35.9*	7.2	.	3.1
O=[N+]([O-])c1ccc(N2CCOCC2)c2cccnc12	5.3	4.0	-1.5	1.8	-2.7	.
COc1ccc(/C=C2\C(=O)NC(=O)N(CCC3=CCCCC3)C2=O)c(OC)c1	5.2	-0.1	7.7	8.9	-12.6	.
Nc1ccc2ccc3cccc[n+]3c2c1	1.2	13.1	175.4*	5.9	8.4	150.2*
O=[N+]([O-])c1ccc(N2CCCCCC2)c2nonc12	-16.8	15.0	89.1*	23.2	6.3	95.4*
Cc1cc(O)c2c(c1)C(=O)[C@@]13C(=C2O)C(=O)[C@H]2C(O)[C@@H]1[C@H]1C(O)[C@@H]3C(=O)C3=C(O)c4c(O)cc(C)cc4C(=O)[C@@]312 (stereo partly specified)	-0.4	.	-5.0	13.0	.	.
Cc1cc(N2CCNC[C@H]2C)ccc1N1CC[C@@H](O)C1	8.6	.	51.0*	24.6	.	7.9
N#Cc1c(/N=C/C2C(=O)NC(=S)NC2=O)sc2c1CCCC2	-41.4	-53.4	25.5*	-14.1	-0.8	6.6
Cc1cc(C)cc(N2C(=O)NC(=O)/C(=C\C=C\c3ccco3)C2=O)c1	-30.6	11.1	14.5	-13.7	-11.1	.
O=C1C2CC=CCC2C(=O)N1SC(Cl)(Cl)Cl (stereo unspecified)	-0.6	.	75.1*	3.2	.	86.6*
